Screening data from PubChem.
The list is not random: actives were taken first. Their share in the collection is about 9.2%.
Lmaj promast – inhibitors of Leishmania major promastigote growth; AID 1063; actives 9% (n = 200,000); Leishmania major promastigotes, resazurin fluorescence viability; inhibition, % at 10 µM; in the data active means inhibition above about 50%;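 further: promastigotes grown with compound for 44 hours at 28 °C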
PTEN del growth – PTEN-deleted cell growth suppression; HCT116 PTEN-null viability, CellTiter-Glo, 60 h; stronger effect = lower value; AID 827; actives 1.2% (n = 140,000); viability, % at 10 µM;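 active means viability at or below a set limit, 4 SD under the median of all tested compounds, cut at about 3.7% in these data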;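 further: PTEN knockout HCT116 line with beta catenin targeted HCT116 as companion control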
Dynein transport – dynein cargo transport inhibition; 3617.4 mouse cells, GR-EGFP nuclear translocation imaging; test concentration mostly 20 µM; stimulated with dexamethasone, 1 µM; stronger effect = lower value; z-score, hits read low; actives 0.47% (n = 220,000); AID 1381;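 active means plate z-score of nuclear minus cytoplasmic receptor signal below a set negative limit, without overly bright fluorescence or cell loss, cut at about -3.5 in these data, passing the limit was not always enough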;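 further: z-score of nuclear minus cytoplasmic ring GR-EGFP intensity difference per well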
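medium = tetracycline-free induction medium containing charcoal-stripped FBS | also added = 1.0 µM final dexamethasone stimulus | schedule = 48 h induction, 1 h compound, 30 min dex at 37 °C | technique = fixed, Hoechst-stained cells imaged at 10x for EGFP | measure = GR-EGFP nuclear translocation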
HCT116 bCat-KO – beta-catenin-lacking colon tumor cell growth suppression | HCT116 beta-catenin knockout viability, CellTiter-Glo, 60 h; stronger effect = lower value | viability, % at 10 µM | actives 1.5% (n = 140,000);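 active means viability at or under a set limit, the compound median less 4 SD, cut at about 6% in these data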
Autophagy mod – alters autophagy in cells; MEF GFP-LC3 puncta imaging; test concentration mostly 10 µM; calls only at 10 µM (by protocol); actives 0.98% (n = 190,000); AID 463193;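 active means percentage of spot-positive cells more than 3 SD above its plate mean, without a fluorescence outlier flag or 80% toxicity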
Of the large screens only hits and unclear results are named; the others gave an inactive call.

O=C(CN1CCOCC1)NN=C(c1ccccc1)c1ccccc1	none (no result: PTEN del growth, HCT116 bCat-KO)
CCC(=O)Nc1nonc1-c1nc2ccccc2n1Cc1cccc2ccccc12	Autophagy mod active
CC(=O)CC(=O)Nc1ncccn1	none (no result: PTEN del growth, HCT116 bCat-KO)
Cc1nn(-c2ccccc2)c2c1C1(C(=O)N(C)c3ccccc31)C(C#N)=C(N)O2 (stereo not drawn)	none
N#Cc1c(N)nc2c3c(sc(=N)c2c1N)NC(=O)CC3c1c(F)cccc1Cl (stereo not drawn)	Lmaj promast 100
O=C(c1ccc([N+](=O)[O-])cc1)N(Cc1ccc(Cl)cc1)N1C(=O)CCCC1=O	Autophagy mod active
O=S(=O)(Nc1nc2ccccc2nc1Nc1ccc2c(c1)OCCO2)c1cccs1	Lmaj promast 53
CCC(CC)C(=O)NCc1ccc(OC)cc1	none (no result: PTEN del growth, HCT116 bCat-KO)
COc1cc([N+](=O)[O-])cc(/C=N\NC(=O)C2COc3ccccc3O2)c1O (stereo not drawn)	none (no result: Lmaj promast, PTEN del growth, HCT116 bCat-KO, Autophagy mod)
Cn1cc(/C=C/C(=O)N2CCCC(C(=O)c3ccc(C(C)(C)C)cc3)C2)cn1 (stereo not drawn)	none (no result: PTEN del growth, HCT116 bCat-KO)
N#Cc1ccc(-c2ccc(F)cc2)nc1Sc1ccc(F)cc1	none
c1ccc2c(c1)[nH]c1c(N3CCCC3)ncnc12	Lmaj promast 58
Cc1cc(C(=O)CSc2nc3ccccc3[nH]2)c(C)n1Cc1ccco1	Lmaj promast 95
CCc1ccccc1Nc1nc(N)nc(CSCC(=O)c2cc(C)n(C)c2C)n1	none
Cc1ccc(S(=O)(=O)NNC2CC(=O)N(c3ccc(Br)cc3)C2=O)cc1 (stereo not drawn)	Autophagy mod active (no result: PTEN del growth, HCT116 bCat-KO)
COc1ccc(/C=N/Nc2nc(-c3cccc(S(=O)(=O)N4CCCC4)c3)cs2)c(OC)c1	Lmaj promast 69
CCN1c2ccccc2-c2nc3ccccc3n2C1c1cccs1 (stereo not drawn)	Lmaj promast 95.7
CSc1nccc(-c2nn(-c3ccc(C)cc3)ccc2=O)n1	Lmaj promast 100
CCCC(=O)N1CCN(c2ccc(NC(=O)c3cc4ccccc4o3)cc2Cl)CC1	Lmaj promast 60
CC(C)[C@H](NC(=O)c1ccccc1)C(=O)OCC(=O)N1CCN(C(=O)c2ccco2)CC1	none (no result: PTEN del growth, HCT116 bCat-KO)
COc1ccc(O)c(C(=O)c2coc(=N)c(C(=O)Nc3ccc(SC(F)F)cc3)c2)c1	Lmaj promast 82.7 (no result: PTEN del growth, HCT116 bCat-KO)
CCSc1nnc(NC(=O)c2ccc3ccccc3n2)s1	none
CSCCC1NC(=O)N(CC(=O)N2N=C(c3ccc(Cl)cc3)CC2c2ccco2)C1=O (stereo not drawn)	none (no result: PTEN del growth, HCT116 bCat-KO)
CCc1ccccc1NC(=S)N(CCCN(C)C)Cc1cc2cc3c(cc2[nH]c1=O)OCO3	none (no result: PTEN del growth, HCT116 bCat-KO)
